From ChEMBL document CHEMBL3804778, “Astemizole Derivatives as Fluorescent Probes for hERG Potassium Channel Imaging” (ACS Med Chem Lett, 2016)

Experiments:
[1] = test system: HEK293; experiment: Cytotoxicity against human ERG transfected HEK293 cells after 24 hrs by MTT assay; format: cell-based; settings: HEK293, 24 h
How it was run: (§1)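 MTT viability assay in hERG-transfected HEK293 cells and in HT-29 cells exposed to probe. Half-maximal inhibitory concentration was derived for each cell line and reported as mean ± deviation.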

[2] = test system: HT-29; experiment: Cytotoxicity against human HT-29 cells after 24 hrs by MTT assay; format: cell-based; settings: HT-29, 24 h; how it was run: as §1
[3] = target: T1, Voltage-gated inwardly rectifying potassium channel KCNH2 (Homo sapiens, UniProt Q12809); experiment: Binding affinity to human ERG channel expressed in HEK293 cells assessed as fluorescence signal at 0.5 uM incubated for 10 mins by fluorescence microscopic imaging analysis in presence of astemizole; format: cell-based; settings: hek293, 10 min
How it was run: (§2)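 Competition imaging in hERG-transfected HEK293 or HT-29 cells. Cells were co-incubated with 100 μM astemizole and 0.5 μM probe, then imaged by fluorescence microscopy in bright field and the GFP channel. Cell autofluorescence, with and without astemizole, was checked separately.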

[4] = target: T1, Voltage-gated inwardly rectifying potassium channel KCNH2; experiment: Displacement of [3H] dofetilide from human ERG channel expressed in HEK293 cell membranes incubated for 2 hrs by scintillation counting analysis
[5] = target: T1, Voltage-gated inwardly rectifying potassium channel KCNH2; experiment: Binding affinity to ERG channel in human HT-29 cells assessed as fluorescence signal at 0.5 uM incubated for 10 mins by fluorescence microscopic imaging analysis; format: cell-based; settings: ht-29, 10 min
How it was run: (§3)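 Live-cell fluorescence microscopy of hERG-transfected HEK293 cells or HT-29 colorectal cancer cells incubated with probe at 0.5 μM. Images were taken in bright field and in the GFP channel. Probe photophysics were characterised at 10 μM in PBS, pH 7.4.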

[6] = target: T1, Voltage-gated inwardly rectifying potassium channel KCNH2; experiment: Binding affinity to human ERG channel expressed in HEK293 cells assessed as fluorescence signal at 0.5 uM incubated for 10 mins by fluorescence microscopic imaging analysis; format: cell-based; settings: hek293, 10 min; how it was run: as §3
[7] = target: T1, Voltage-gated inwardly rectifying potassium channel KCNH2; experiment: Binding affinity to ERG channel in human HT-29 cells assessed as fluorescence signal at 0.5 uM incubated for 10 mins by fluorescence microscopic imaging analysis in presence of astemizole; format: cell-based; settings: ht-29, 10 min; how it was run: as §2

T1 sequence (Q12809 whole entry): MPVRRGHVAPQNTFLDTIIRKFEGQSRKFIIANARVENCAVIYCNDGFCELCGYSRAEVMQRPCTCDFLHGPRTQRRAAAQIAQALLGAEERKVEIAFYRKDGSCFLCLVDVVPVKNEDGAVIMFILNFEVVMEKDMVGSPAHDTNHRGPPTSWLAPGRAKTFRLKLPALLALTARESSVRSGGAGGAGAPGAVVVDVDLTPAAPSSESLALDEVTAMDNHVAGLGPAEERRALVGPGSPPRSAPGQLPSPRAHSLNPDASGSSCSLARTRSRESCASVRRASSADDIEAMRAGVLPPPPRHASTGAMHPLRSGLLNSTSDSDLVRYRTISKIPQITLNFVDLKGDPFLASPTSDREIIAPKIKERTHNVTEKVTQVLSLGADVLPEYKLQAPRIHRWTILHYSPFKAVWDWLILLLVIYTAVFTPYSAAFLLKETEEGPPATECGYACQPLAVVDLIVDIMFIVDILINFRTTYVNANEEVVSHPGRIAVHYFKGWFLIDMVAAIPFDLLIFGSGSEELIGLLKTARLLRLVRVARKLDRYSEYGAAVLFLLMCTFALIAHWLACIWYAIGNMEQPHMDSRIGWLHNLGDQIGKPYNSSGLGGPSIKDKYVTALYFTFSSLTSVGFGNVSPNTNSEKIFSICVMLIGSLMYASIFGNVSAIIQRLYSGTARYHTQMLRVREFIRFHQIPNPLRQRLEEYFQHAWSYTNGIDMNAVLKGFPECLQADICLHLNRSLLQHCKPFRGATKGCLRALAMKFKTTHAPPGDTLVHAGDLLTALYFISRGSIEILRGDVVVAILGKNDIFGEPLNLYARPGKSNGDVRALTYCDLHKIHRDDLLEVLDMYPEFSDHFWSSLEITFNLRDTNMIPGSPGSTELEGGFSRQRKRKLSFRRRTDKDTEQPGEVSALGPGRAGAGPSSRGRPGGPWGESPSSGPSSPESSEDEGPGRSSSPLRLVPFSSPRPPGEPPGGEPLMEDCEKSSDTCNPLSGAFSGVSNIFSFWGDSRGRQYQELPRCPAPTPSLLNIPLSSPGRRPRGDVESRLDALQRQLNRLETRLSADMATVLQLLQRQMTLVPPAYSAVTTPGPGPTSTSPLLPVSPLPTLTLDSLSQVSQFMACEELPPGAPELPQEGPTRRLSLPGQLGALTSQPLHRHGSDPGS

CCN(CC)c1ccc2cc(C(=O)NCCCCN3CCC(Nc4nc5ccccc5n4Cc4ccc(F)cc4)CC3)c(=O)oc2c1
IC50 [1]: 4.7 µM
IC50 [2]: 9.9 µM

CC(=O)Nc1ccc2c3c(cccc13)C(=O)N(CCCCN1CCC(Nc3nc4ccccc4n3Cc3ccc(F)cc3)CC1)C2=O
IC50 [1]: 7.2 µM
IC50 [2]: 18.6 µM

O=[N+]([O-])c1ccc(NCCCCN2CCC(Nc3nc4ccccc4n3Cc3ccc(F)cc3)CC2)c2nonc12
Activity [3]: Not Active
IC50 [4]: 0.025 µM
Ki [4]: 0.012 µM
Activity [5]: Active
Activity [6]: Active
Activity [7]: Not Active
IC50 [1]: 12.5 µM
IC50 [2]: 36.1 µM

COc1ccc(CCN2CCC(Nc3nc4ccccc4n3Cc3ccc(F)cc3)CC2)cc1 [ASTEMIZOLE]
IC50 [1]: 5.1 µM
IC50 [2]: 15.4 µM
